Activity calls are given as the source filed them. The rule behind the calls is not given here.
Assays:
[1] = target: T1, Adenosine receptor A2b (Homo sapiens) (UniProt P29275); assay: Binding affinity to human Adenosine A2B receptor expressed in yeast cells coexpressed with GPA1/Galphas; format: cell-based
T1 sequence (whole entry): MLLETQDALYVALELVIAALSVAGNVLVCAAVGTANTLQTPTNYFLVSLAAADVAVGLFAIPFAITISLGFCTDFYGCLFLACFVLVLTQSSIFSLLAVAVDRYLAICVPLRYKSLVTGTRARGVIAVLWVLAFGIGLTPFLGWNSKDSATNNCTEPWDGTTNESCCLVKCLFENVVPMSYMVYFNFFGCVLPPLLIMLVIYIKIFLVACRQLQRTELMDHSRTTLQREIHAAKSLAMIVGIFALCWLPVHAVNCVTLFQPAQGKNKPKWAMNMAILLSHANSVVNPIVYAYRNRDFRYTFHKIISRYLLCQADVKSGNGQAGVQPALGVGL
Procedure, shortened: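 pKA is derived by non-linear regression of the operational model of agonism applied to 16 h yeast FUS1-lacZ concentration-response data, with A2BR coupled to the GPA1/Gαs chimera.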

[2] = target: T2, Adenosine receptor A2a (Homo sapiens, UniProt P29274); assay: Agonist activity at human Adenosine A2A receptor expressed in yeast cells coexpressed with chimeric GPA1/Galphas at 100 uM after 16 hrs by beta-galactosidase reporter gene assay; format: cell-based
Procedure, shortened: (§1)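 Human receptor expressed from GAPDH promoter (p426-GPD) in Δfar1 FUS1-lacZ yeast with Gpa1p(1-467) carrying the 5 C-terminal Gα residues. Cells are grown overnight in SD-URA at 30°C, diluted 1:10 and grown 8 h. They are set to OD600 0.02 and given compound at 1% v/v DMSO for 16 h at 30°C. A2A strain is grown in SD-URA-HIS, with 5 mM 3-amino-triazole in treatment media. Read-out: ONPG, (OD430−OD620)/OD620.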

[3] = target: T3, Adenosine receptor A1 (Homo sapiens) (UniProt P30542)
T3 sequence (whole entry): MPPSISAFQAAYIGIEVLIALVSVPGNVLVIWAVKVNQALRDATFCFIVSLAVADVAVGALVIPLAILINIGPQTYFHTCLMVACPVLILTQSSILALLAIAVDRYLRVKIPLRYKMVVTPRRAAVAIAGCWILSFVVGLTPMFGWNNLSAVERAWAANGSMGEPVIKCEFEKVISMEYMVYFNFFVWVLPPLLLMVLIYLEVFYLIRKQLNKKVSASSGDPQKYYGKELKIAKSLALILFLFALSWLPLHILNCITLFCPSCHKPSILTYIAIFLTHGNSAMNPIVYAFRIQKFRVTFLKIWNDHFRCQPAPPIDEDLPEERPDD

[4] = target: T4, Adenosine receptor A1 (Homo sapiens, UniProt P30542); assay: Displacement of [3H]CPX from human Adenosine A1 receptor expressed in DDT1MF-2 cells; format: cell-based
T4 sequence (P30542 whole entry): T3 sequence (whole entry)

[5] = target: T4, Adenosine receptor A1; assay: Competitive antagonist activity at human Adenosine A1 receptor expressed in yeast cells after 16 hrs by LacZ reporter gene assay; format: cell-based; conditions: read-out: pA2 (converted)
[6] = target: T3, Adenosine receptor A1 (Homo sapiens); assay: Agonist activity at human Adenosine A1 receptor expressed in yeast cells coexpressed with chimeric GPA1/Galphai1 at 100 uM after 16 hrs by beta galactosidase reporter gene assay; format: cell-based; procedure, shortened: as §1
[7] = target: T2, Adenosine receptor A2a
[8] = target: T4, Adenosine receptor A1; assay: Displacement of [3H]CPX from human Adenosine A1 receptor expressed in CHO cells; format: cell-based
[9] = target: T1, Adenosine receptor A2b (Homo sapiens); assay: Agonist activity at human Adenosine A2B receptor expressed in yeast cells coexpressed with chimeric GPA1/Galphas at 100 µM after 16 hrs by beta-galactosidase reporter gene assay; format: cell-based
Procedure, shortened: (§2)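 Yeast (Δfar1, FUS1-lacZ) express A2BR from the GAPDH promoter alongside Gpa1p/Gαs chimera. The OD600 is 0.02 and compound is added in 1% v/v DMSO for 16 h at 30°C. β-Galactosidase is read with ONPG at OD430, normalised as (OD430−OD620)/OD620. […] Three-parameter logistic fit gives EC50 and Emax. Data are from 5-8 independent experiments.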

[10] = target: T5, Adenosine receptor A2b (Homo sapiens, UniProt P29275); assay: Agonist activity at human Adenosine A2B receptor expressed in yeast cells coexpressed with chimeric GPA1/Galphas after 16 hrs by beta-galactosidase reporter gene assay; format: cell-based
T5 sequence (P29275 whole entry): T1 sequence (whole entry)
Procedure, shortened: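 Yeast (Δfar1, FUS1-lacZ) express A2BR from the GAPDH promoter alongside Gpa1p/Gαs chimera. The OD600 is 0.02 and compound is added in 1% v/v DMSO for 16 h at 30°C. β-Galactosidase is read with ONPG at OD430, normalised as (OD430−OD620)/OD620. Three-parameter logistic fit gives EC50 and Emax. Data are from 5-8 independent experiments.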

[11] = target: T4, Adenosine receptor A1; assay: Agonist activity at human Adenosine A1 receptor expressed in yeast cells coexpressed with chimeric GPA1/Galphai1 after 16 hrs by beta galactosidase reporter gene assay; format: cell-based
[12] = target: T2, Adenosine receptor A2a; remark: listed apart in the source
[13] = target: T6, Adenosine receptor A3 (Homo sapiens, UniProt P0DMS8); assay: Agonist activity at human Adenosine A3 receptor transfected in CHO-K1 cells assessed as inhibition of forskolin-stimulated cAMP production after 30 mins by multimode microplate reader analysis; format: functional, cell-based
T6 sequence (P0DMS8 whole entry): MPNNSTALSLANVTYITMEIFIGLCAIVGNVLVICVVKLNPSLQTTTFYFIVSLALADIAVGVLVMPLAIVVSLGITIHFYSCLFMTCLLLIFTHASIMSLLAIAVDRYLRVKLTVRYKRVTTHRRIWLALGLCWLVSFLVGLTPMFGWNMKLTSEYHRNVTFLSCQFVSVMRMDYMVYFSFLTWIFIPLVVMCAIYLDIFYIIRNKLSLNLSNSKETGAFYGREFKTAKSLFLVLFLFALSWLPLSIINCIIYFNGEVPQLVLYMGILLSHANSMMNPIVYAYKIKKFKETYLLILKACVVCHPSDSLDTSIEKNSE
Procedure, shortened: (§3)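 CHO-K1 cells are transiently transfected with receptor (2 µg DNA, FuGene 6) and harvested at 48 h. They are co-incubated with 10 µM forskolin and ligand (10 pM to 1 µM) for 30 min at room temperature. cAMP is measured by LANCE kit. Data are expressed as % of the 10 µM forskolin response.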

[14] = target: T2, Adenosine receptor A2a; assay: Agonist activity at human Adenosine A2A receptor expressed in yeast cells coexpressed with chimeric GPA1/Galphas after 16 hrs by beta-galactosidase reporter gene assay; format: cell-based
[15] = target: T7, Adenosine receptor A3 (Homo sapiens) (UniProt P0DMS8); assay: Agonist activity at human Adenosine A3 receptor transfected in CHO-K1 cells assessed as inhibition of forskolin-stimulated cAMP production after 30 mins by multimode microplate reader analysis relative to total forskolin; format: functional, cell-based; design: concentration or dose not given beside the values
T7 sequence (whole entry): T6 sequence (P0DMS8 whole entry)
Procedure, shortened: as §3, with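 “h. Cells are resuspended in PBS with 0.1% BSA and 25 µM rolipram, at 2500 cells/well.” for “h.”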

[16] = target: T4, Adenosine receptor A1; assay: Agonist activity at human Adenosine A1 receptor transfected in CHO-K1 cells assessed as inhibition of forskolin-stimulated cAMP production after 30 mins by multimode microplate reader analysis; format: functional, cell-based
[17] = target: T3, Adenosine receptor A1 (Homo sapiens); remark: listed apart in the source
[18] = target: T1, Adenosine receptor A2b (Homo sapiens); assay: Agonist activity at human Adenosine A2B receptor expressed in yeast cells coexpressed with chimeric GPA1/Galphas after 16 hrs by beta-galactosidase reporter gene assay relative to NECA; format: cell-based; procedure, shortened: as §2
[19] = target: T1, Adenosine receptor A2b (Homo sapiens)

T2 sequence (P29274 whole entry): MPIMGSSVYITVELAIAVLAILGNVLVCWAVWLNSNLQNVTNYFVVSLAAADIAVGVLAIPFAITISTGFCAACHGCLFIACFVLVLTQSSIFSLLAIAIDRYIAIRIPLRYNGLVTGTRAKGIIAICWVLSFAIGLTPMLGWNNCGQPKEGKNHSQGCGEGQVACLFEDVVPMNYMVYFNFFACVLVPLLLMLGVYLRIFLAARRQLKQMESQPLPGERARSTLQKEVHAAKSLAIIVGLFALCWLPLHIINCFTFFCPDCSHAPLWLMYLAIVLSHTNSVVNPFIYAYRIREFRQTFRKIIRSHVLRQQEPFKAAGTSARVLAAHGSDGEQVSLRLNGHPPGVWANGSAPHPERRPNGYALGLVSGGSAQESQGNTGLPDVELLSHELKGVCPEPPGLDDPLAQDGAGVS

| pKA [1] | Activity [2] | pKA [3] | Ki [4] | Kb [5] | Activity [6] | pKA [7] | Ki [8] | Activity [9] | EC50 [10] | EC50 [11] | log(activity) [12] | IC50 [13] | EC50 [14] | Activity [15] | IC50 [16] | log(activity) [17] | Emax [18] | log(activity) [19] | SMILES |
| --- | --- | --- | --- | --- | --- | --- | --- | --- | --- | --- | --- | --- | --- | --- | --- | --- | --- | --- | --- |
| inactive | inactive | inactive | 0.113 µM | 5.01 µM | inactive | inactive | 1.1 µM | inactive | – | – | – | – | – | – | – | – | – | – | O[C@@H]1[C@H](O)[C@@H](CSc2ccccc2F)O[C@H]1n1cnc2c(N[C@@H]3CCC[C@H]3O)ncnc21 [GS-9667] |
| inactive | inactive | inactive | – | 0.398 µM | inactive | inactive | – | inactive | – | – | – | – | – | – | – | – | – | – | O[C@@H]1[C@H](O)[C@@H](CSc2ccccc2F)O[C@H]1n1cnc2c(N[C@@H]3CCC[C@H]3OCc3ccccc3)ncnc21 |
| 4.2 | – | 4.8 | – | – | – | 4.6 | – | – | 331 µM | 0.316 µM | 0.3 | 0.00229 µM | 5.75 µM | -37.9% | 0.00617 µM | 1.6 | 49.2% | -0.2 | CCNC(=O)[C@H]1O[C@@H](n2cnc3c(N[C@@H]4CCC[C@H]4O)ncnc32)[C@H](O)[C@@H]1O |

Reference: ChEMBL document CHEMBL3769381 (J Med Chem, 2016)
